In ChEMBL document CHEMBL2434964, “Novel 1H-pyrrolo[2,3-b]pyridine derivative nortopsentin analogues: synthesis and antitumor activity in peritoneal mesothelioma experimental models” (J Med Chem, 2013):
pIC50: −log10 of the molar value. Activity calls are given as the source filed them. The rule behind the calls is not given here.

Assays:
[1] = system: Meso2; experiment: Induction of apoptosis in human Meso2 cells assessed as increase in caspase 3 activation at 4 to 8 uM hrs by DEVD-pNA substrate-based spectrofluorometric analysis in presence of paclitaxel; type: functional, cell-based
[2] = system: STO; experiment: Induction of apoptosis in human STO cells assessed as increase in caspase 3 activation at 0.3 to 0.6 uM hrs by DEVD-pNA substrate-based spectrofluorometric analysis in presence of paclitaxel; type: functional, cell-based
[3] = Cell cycle arrest in human Meso2 cells assessed as accumulation at G2/M phase at IC50 after 72 hrs by propidium iodide staining-based FACS-flow cytometry relative to control; type: functional
[4] = system: Meso2; experiment: Induction of apoptosis in human Meso2 cells assessed as increase in caspase 3 activation at 4 to 8 uM hrs by DEVD-pNA substrate-based spectrofluorometric analysis relative to control; type: functional, cell-based
[5] = system: STO; experiment: Induction of apoptosis in human STO cells assessed as increase in caspase 3 activation at 0.3 to 0.6 uM hrs by DEVD-pNA substrate-based spectrofluorometric analysis relative to control; type: functional, cell-based
[6] = (§1) Cytotoxicity against human STO cells assessed as growth inhibition after 72 hrs by MTS assay; type: functional, cell-based
Outline: (§2)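 Log-phase cells, 4500 per well, plated 24 h, then given 0.1–100 μM compound for 72 h; vehicle (DMSO) controls. MTS read-out at 490 nm as % of DMSO-treated cells. IC50 taken graphically from the dose-response curve. Eight replicates; mean ± SD of at least three independent experiments.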

[7] = system: STO; experiment: as §1; type: functional, cell-based; outline: as §2
[8] = (§3) Cytotoxicity against human cells Meso2 assessed as growth inhibition after 72 hrs by MTS assay; type: functional, cell-based; settings: Meso2, 72 h; outline: as §2
[9] = organism: Homo sapiens; experiment: as §3; type: functional, cell-based; outline: as §2
[10] = Cytotoxicity against human W138 cells assessed as growth inhibition after 72 hrs by MTS assay; type: cell-based; settings: WI-38, 72 h; outline: as §2
[11] = Antitumor activity against human STO cells xenografted in athymic nude mouse assessed as tumor volume inhibition at 50 mg/kg, ip qd for 4 to 5 days per week for 3 weeks measured on day 17 post dose; type: functional; settings: route intraperitoneal
Outline: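 Female athymic Swiss nude mice, 8-10 weeks old; 10⁷ exponentially growing STO cells injected s.c. into right flank. Dosing i.p. qdx4-5/wx3w, starting the day after cell injection. Tumor volume = d²xD/2. TVI% = 100-(mean TV treated/mean TV control x 100), read 17 days after end of treatment (day 35). Two-tailed Student's t test.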

[12] = Cell cycle arrest in human STO cells assessed as accumulation at G2/M phase at IC50 after 72 hrs by propidium iodide staining-based FACS-flow cytometry relative to control; type: functional
[13] = system: Mus musculus; experiment: Toxicity in athymic nude mouse xenografted with human STO cells assessed as body weight loss at 50 mg/kg, ip qd for 4 to 5 days per week for 3 weeks measured on day 17 post dose; type: organism-based; design: dose 50 mg/kg, route intraperitoneal; settings: in vivo
Outline: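 Female athymic Swiss nude mice bearing s.c. STO flank xenografts (10⁷ cells). Dosing i.p. qdx4-5/wx3w, starting the day after cell injection. Toxicity recorded as % body weight loss and lethal toxicity. Deaths in treated mice before the first control death were counted as toxic.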

[14] = system: Mus musculus; experiment: Toxicity in athymic nude mouse xenografted with human STO cells assessed as mortality at 50 mg/kg, ip qd for 4 to 5 days per week for 3 weeks measured on day 17 post dose; type: organism-based; design: dose 50 mg/kg, route intraperitoneal; settings: in vivo
Outline: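 Female athymic Swiss nude mice, 8-10 weeks old, given 10⁷ exponentially growing STO cells s.c. in the right flank. Dosing i.p. qdx4-5/wx3w, starting the day after cell injection. Toxicity was scored as body weight loss and lethal toxicity, reported as toxic deaths per treated group (n=8). Deaths in treated mice before the first control death were counted as toxic.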

[15] = molecular target: Cyclin-dependent kinase 1/cyclin B1 (Homo sapiens, UniProt P06493); experiment: Inhibition of human recombinant CDK1/cyclin B after 30 mins by fluorescence assay; type: protein-complex assay
Outline: (§4)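 Recombinant kinases (CDK1/cyclin B; GSK3β) in Omnia fluorescence assay with peptide substrate, ATP and DTT in kinase buffer, run 30 min at 30°C. Compound range 0.05-50 μM. Fluorescence read at ex 360/em 485 nm. IC50 taken graphically; mean ± SD of three independent experiments.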

[16] = molecular target: Glycogen synthase kinase-3 beta (Homo sapiens, UniProt P49841); experiment: Inhibition of human GSK-3 beta after 30 mins by fluorescence assay; outline: as §4
[17] = molecular target: Cyclin-dependent kinase 1/cyclin B1 (Homo sapiens) (UniProt P06493+P14635); experiment: Inhibition of CDK1/cyclin B in human STO cells using histone H1 as substrate assessed as histone H1 phosphorylation preincubated at IC50 by immunoprecipitate-based densitometric analysis; type: cell-based; settings: TDE = time-dependent effect
Outline: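 STO cells exposed at IC50 for 24, 48 and 72 h, with DMSO controls. Lysates immunoprecipitated with anti-cyclin B1, 4 h at 4°C. Precipitates incubated 20 min at 30°C with 3 μg histone H1, MgCl₂, cold ATP and [γ32P]ATP, pH 7.5. Products run on 12% SDS gel and quantified by densitometry as % of DMSO control.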

[18] = system: Meso2; experiment: Potentiation of paclitaxel-induced cytotoxicity in human Meso2 cells assessed as inhibition of cell survival at 2 to 8 uM after 72 hrs by MTS assay; type: functional, cell-based
Outline: (§5)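 Paclitaxel given for 24 h, then test compound added for 72 h more. Fixed paclitaxel:compound ratios were 1:100 in STO and 1:333 in MesoII. Survival by MTS at 490 nm. Expected additive effect taken as the product of single-agent effects. Interaction scored by Chou–Talalay combination index (<1 synergy).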

[19] = system: STO; experiment: Potentiation of paclitaxel-induced cytotoxicity in human STO cells assessed as inhibition of cell survival at 0.15 to 0.6 uM after 72 hrs by MTS assay; type: functional, cell-based; outline: as §5
[20] = system: STO; experiment: Induction of apoptosis in human STO cells assessed as inhibition of survivin phosphorylation at Thr34 at IC50 by Western blotting analysis; type: functional, cell-based
[21] = system: Meso2; experiment: Induction of apoptosis in human Meso2 cells assessed as DNA fragmentation at IC50 by fluorescence microscopy relative to control; type: functional, cell-based; settings: TDE = time-dependent effect
[22] = system: STO; experiment: Induction of apoptosis in human STO cells assessed as DNA fragmentation at IC50 by fluorescence microscopy relative to control; type: functional, cell-based; settings: TDE = time-dependent effect
[23] = system: Meso2; experiment: Induction of apoptosis in human Meso2 cells assessed as chromatin condensation at IC50 by fluorescence microscopy relative to control; type: functional, cell-based; settings: TDE = time-dependent effect
[24] = system: STO; experiment: Induction of apoptosis in human STO cells assessed as chromatin condensation at IC50 by fluorescence microscopy relative to control; type: functional, cell-based; settings: TDE = time-dependent effect
[25] = Cell cycle arrest in human Meso2 cells assessed as increase in sub-G1 phase accumulation at IC50 after 72 hrs by propidium iodide staining-based FACS-flow cytometry relative to control; type: functional
[26] = Cell cycle arrest in human STO cells assessed as increase in sub-G1 phase accumulation at IC50 after 72 hrs by propidium iodide staining-based FACS-flow cytometry relative to control; type: functional
[27] = Cell cycle arrest in human Meso2 cells assessed as reduction of cells at G1 phase at IC50 after 48 to 72 hrs by propidium iodide staining-based FACS-flow cytometry relative to control; type: functional
[28] = Cell cycle arrest in human STO cells assessed as reduction of cells at G1 phase at IC50 after 48 to 72 hrs by propidium iodide staining-based FACS-flow cytometry relative to control; type: functional
[29] = Cell cycle arrest in human Meso2 cells assessed as accumulation at G2/M phase at IC50 after 48 hrs by propidium iodide staining-based FACS-flow cytometry relative to control; type: functional
[30] = Cell cycle arrest in human STO cells assessed as accumulation at G2/M phase at IC50 after 48 hrs by propidium iodide staining-based FACS-flow cytometry relative to control; type: functional
[31] = system: Meso2; experiment: Induction of apoptosis in human Meso2 cells assessed as increase in caspase 3 activation at 12 to 24 […] hrs by DEVD-pNA substrate-based spectrofluorometric analysis relative to control; type: functional, cell-based
[32] = system: STO; experiment: Induction of apoptosis in human STO cells assessed as increase in caspase 3 activation at 3 to 6 nM hrs by DEVD-pNA substrate-based spectrofluorometric analysis relative to control; type: functional, cell-based

Glycogen synthase kinase-3 beta, sequence (P49841 whole entry): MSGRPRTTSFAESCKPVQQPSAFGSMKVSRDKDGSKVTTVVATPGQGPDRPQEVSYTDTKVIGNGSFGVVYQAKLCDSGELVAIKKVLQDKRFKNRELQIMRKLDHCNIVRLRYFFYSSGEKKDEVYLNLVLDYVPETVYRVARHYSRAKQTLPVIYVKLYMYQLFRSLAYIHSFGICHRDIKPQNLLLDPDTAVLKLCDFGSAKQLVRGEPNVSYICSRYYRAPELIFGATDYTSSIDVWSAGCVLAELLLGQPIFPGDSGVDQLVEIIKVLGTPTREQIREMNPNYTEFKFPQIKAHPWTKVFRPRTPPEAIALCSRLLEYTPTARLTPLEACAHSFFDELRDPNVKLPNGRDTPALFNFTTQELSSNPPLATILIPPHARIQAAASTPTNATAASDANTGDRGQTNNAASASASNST
Cyclin-dependent kinase 1/cyclin B1 (Homo sapiens), sequence (P06493 whole entry, looked up): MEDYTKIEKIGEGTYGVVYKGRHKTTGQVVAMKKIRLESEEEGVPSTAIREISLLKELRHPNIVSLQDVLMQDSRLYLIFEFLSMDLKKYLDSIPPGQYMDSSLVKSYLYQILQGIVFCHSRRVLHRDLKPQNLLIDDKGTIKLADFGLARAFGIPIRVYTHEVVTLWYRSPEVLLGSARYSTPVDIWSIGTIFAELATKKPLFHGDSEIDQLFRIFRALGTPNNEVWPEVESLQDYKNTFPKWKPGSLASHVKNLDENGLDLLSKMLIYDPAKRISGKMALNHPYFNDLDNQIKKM
Cyclin-dependent kinase 1/cyclin B1 (Homo sapiens), sequence (P14635 whole entry, looked up): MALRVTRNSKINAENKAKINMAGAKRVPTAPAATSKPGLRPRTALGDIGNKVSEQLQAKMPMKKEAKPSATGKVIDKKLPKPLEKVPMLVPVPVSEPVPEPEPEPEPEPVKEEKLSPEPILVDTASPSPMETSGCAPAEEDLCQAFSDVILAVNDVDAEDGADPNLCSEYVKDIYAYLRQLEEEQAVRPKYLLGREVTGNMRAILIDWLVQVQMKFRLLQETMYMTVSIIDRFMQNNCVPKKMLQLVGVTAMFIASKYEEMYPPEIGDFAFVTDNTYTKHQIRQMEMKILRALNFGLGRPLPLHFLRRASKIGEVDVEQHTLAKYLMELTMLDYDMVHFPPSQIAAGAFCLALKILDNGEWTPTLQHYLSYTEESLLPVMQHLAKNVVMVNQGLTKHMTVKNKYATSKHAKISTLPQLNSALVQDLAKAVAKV
Cyclin-dependent kinase 1/cyclin B1, sequence (P06493 whole entry): as the sequence (P06493 whole entry, looked up) above
Cyclin-dependent kinase 1/cyclin B1, sequence (P14635 whole entry, further chain): as the sequence (P14635 whole entry, looked up) above

Compound: Cn1cc(-c2csc(-c3c[nH]c4ccccc34)n2)c2cccnc21
- Activity [1]: Active
- Activity [2]: Active
- Activity [3]: 41.9%
- Activity [4]: Active
- Activity [5]: Active
- pIC50 [6]: 6.48
- inhibition [7]: Dose-dependent effect
- pIC50 [8]: 5.39
- inhibition [9]: Dose-dependent effect
- pIC50 [10]: < 4.00
- inhibition in vivo at 50 mg/kg [11]: 75%
- Activity [12]: 41.9%
- Activity [13]: 1%
- Activity [14]: Non-toxic
- pIC50 [15]: 6.12
- pIC50 [16]: 4.40
- inhibition [17]: tde
- inhibition [18]: Active
- inhibition [19]: Active
- inhibition [20]: Active
- Activity [21]: tde
- Activity [22]: tde
- Activity [23]: tde
- Activity [24]: tde
- Activity [25]: 19.9%
- Activity [26]: 25.8%
- Activity [27]: Active
- Activity [28]: Active
- Activity [29]: 33.3%
- Activity [30]: 33.3%

Compound: CC(=O)O[C@H]1C(=O)[C@@]2(C)[C@H]([C@H](OC(=O)c3ccccc3)[C@]3(O)C[C@H](OC(=O)[C@H](O)[C@@H](NC(=O)c4ccccc4)c4ccccc4)C(C)=C1C3(C)C)[C@]1(OC(C)=O)CO[C@@H]1C[C@@H]2O
- Activity [31]: Active
- Activity [32]: Active

Compound: Cn1cc(-c2nc(-c3cn(C)c4ncccc34)cs2)c2ccccc21
- pIC50 [6]: 6.21
- inhibition [7]: Dose-dependent effect
- pIC50 [8]: 4.78
- inhibition [9]: Dose-dependent effect
- pIC50 [10]: 4.73
